The record followed here is ChEMBL document CHEMBL1122456, “Structure-activity relationships for activation of adenylate cyclase by the diterpene forskolin and its derivatives” (J Med Chem, 1983).

pEC50: −log10 of the molar value.

Holding throughout (assay type): functional
The species named for one experiment is Cavia porcellus. Description: Percent conversion of total labeled nucleotides to cyclic AMP, determined in guinea pig cerebral cortical vesicular entities at 200 uM concentration. Summed up: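 Gray-matter cortex slices from male NIH guinea pigs (300 g) homogenized in O2/CO2-gassed KRB, pH 7.4. The 1000g pellet was labeled with [3H]adenine for 30 min at 37 °C, washed, post-incubated 15 min at 37 °C, and aliquoted. Aliquots were equilibrated 10 min at 37 °C, then given compound at 200 μM for 10 min at 30 °C and stopped with TCA. Read-out is labeled cAMP as percent of total labeled adenine nucleotides, reported as mean ± SEM.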

For another experiment, the species on record is Oryctolagus cuniculus. The experiment is described as follows: Percent stimulation of adenylate cyclase determined in rabbit heart membranes at 5 uM of compound as compared to 5 uM of forskolin. The note with it: Membrane.
The species named for the next experiment is Rattus norvegicus. Description: Concentration required to activate rat cerebral cortical adenylate cyclase activity elicited by 200 uM forskolin. Summed up:
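Fresh crude cortical membranes from male Sprague-Dawley rats (150-175 g). Incubated in 50 mM Tris-HCl pH 7.5 with 1.0 mM IBMX, 5 mM MgCl2, 0.1 mM ATP plus [α-32P]ATP, 0.2 mM EGTA, and a creatine phosphate/creatine kinase regenerating system. About 100 μg protein per assay, 30 °C for 10 min, stopped with TCA, [32P]cAMP isolated. Run in triplicate. EC50 taken from ≥2 curves over 0.01–200 μM. Where full activation was not reached, EC50 is the concentration giving 50% of the maximal activity with 200 μM forskolin.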

For orientation: pEC50 means the EC50 on a negative log10 scale, so that one unit is a factor of ten. A lower pEC50 goes with a high EC50. `C=C[C@@]1(C)CC(=O)[C@@]2(O)[C@H](O1)C(OC(=O)CC)C(O)[C@H]1C(C)(C)CC[C@H](O)C12C` (some centres undefined) registered a Conversion in the experiment filed under Cavia porcellus of 1.07%. In the experiment filed under Oryctolagus cuniculus, this molecule had a Stimulation of 67%. Further, the pEC50 in the experiment listed under Rattus norvegicus is 4.82.

In turn, `C=C[C@@]1(C)CC(=O)[C@@]23OC(=O)O[C@H]4CCC(C)(C)[C@H](C5OC(=O)OC5[C@H]2O1)C43C` (some centres undefined) had a Conversion in the experiment listed under Cavia porcellus of 0.25%. The Stimulation in the experiment listed under Oryctolagus cuniculus is 1%.

Consider `C=C[C@@]1(C)CC(=O)[C@@]2(O)[C@H](O1)C(OS(=O)(=O)c1ccc(C)cc1)C(O)[C@H]1C(C)(C)CC[C@H](O)C12C` (some centres undefined), for which, in the experiment listed under Cavia porcellus, the Conversion came to 0.16%. Moreover, in the experiment filed under Oryctolagus cuniculus, the Stimulation was determined as 5%. In the experiment filed under Rattus norvegicus, the pEC50 was less than 4.60.

Turning to `C=C[C@@]1(C)C[C@H](O)[C@@]2(O)[C@H](O1)C(OC(C)=O)C(O)[C@H]1C(C)(C)CC[C@H](O)C12C` (some centres undefined), the Conversion in the experiment listed under Cavia porcellus is 0.97%. This molecule returned a Stimulation in the experiment filed under Oryctolagus cuniculus of 49%. In the experiment listed under Rattus norvegicus, the pEC50 is 4.30.

Consider `C=C[C@@]1(C)CC(=O)[C@@]2(O)[C@H](O1)C(OC(=O)c1cc(OC)c(OC)c(OC)c1)C(O)[C@H]1C(C)(C)CC[C@H](O)C12C` (some centres undefined), for which, in the experiment listed under Cavia porcellus, the Conversion stood at 0.26%. For the same molecule, the Stimulation in the experiment filed under Oryctolagus cuniculus amounted to 31%. The molecule also gave a pEC50 in the experiment listed under Rattus norvegicus of less than 4.60.

With `C=C[C@@]1(C)CC(=O)[C@@]2(O)[C@H](O1)C(OC=O)C(O)[C@H]1C(C)(C)CC[C@H](O)C12C` (some centres undefined), the Conversion in the experiment listed under Cavia porcellus is recorded as 0.47%. In the experiment filed under Oryctolagus cuniculus, the Stimulation was 52%. The same molecule gave a pEC50 in the experiment filed under Rattus norvegicus of 3.82.

In turn, `C=C[C@@]1(C)C[C@@H](O)[C@H]2[C@H](O1)C(O)C(O)[C@H]1C(C)(C)CC[C@H](O)C21C` (some centres undefined) gave a Conversion in the experiment filed under Cavia porcellus of 0.41%. Also, in the experiment listed under Oryctolagus cuniculus, the Stimulation was 1.6%.

Take `C=C[C@@]1(C)CC(=O)[C@@]2(O)[C@H](O1)C(OC(C)=O)C(O)[C@H]1C(C)(C)CCC(=O)C12C` (some centres undefined): in the experiment listed under Cavia porcellus, the Conversion was determined as 0.76%. For the same molecule, the Stimulation in the experiment listed under Oryctolagus cuniculus came to 47%. For the same molecule, in the experiment filed under Rattus norvegicus, the pEC50 was 3.70.

Regarding `C=C[C@@]1(C)CC(=O)[C@@]2(O)[C@H](O1)C(OC(C)=O)C(O)[C@H]1C(C)(C)CC[C@H](O)C12C` (some centres undefined), the Conversion in the experiment filed under Cavia porcellus is 4.4%. Further, the Stimulation in the experiment filed under Oryctolagus cuniculus is 100%. In the experiment filed under Rattus norvegicus, this molecule gave a pEC50 of 5.10.

Molecule `C=C[C@@]1(C)CC(=O)[C@@]2(O)[C@H](O1)C(OC(=O)OCC)C(O)[C@H]1C(C)(C)CC[C@H](O)C12C` (some centres undefined) yielded a Conversion in the experiment filed under Cavia porcellus of 4.01%. In addition, in the experiment listed under Oryctolagus cuniculus, the Stimulation stood at 60%. In the experiment listed under Rattus norvegicus, this molecule showed a pEC50 of 5.10.

Molecule `C=C[C@@]1(C)CC(=O)[C@H]2[C@H](O1)C(OC(C)=O)C(O)[C@H]1C(C)(C)CC[C@H](O)C21C` (some centres undefined) showed a Conversion in the experiment filed under Cavia porcellus of 0.84%. In the experiment listed under Oryctolagus cuniculus, this molecule displayed a Stimulation of 46%. Moreover, in the experiment listed under Rattus norvegicus, the negative logarithm of the EC50 (pEC50) is 4.00.

As for `C=C[C@@]1(C)CC(=O)[C@H]2[C@H](O1)C(OC(C)=O)C(O)[C@H]1C(C)(C)CCCC21C` (some centres undefined), the Conversion in the experiment listed under Cavia porcellus came to 0.18%. In the experiment filed under Oryctolagus cuniculus, the Stimulation came to 1%.

With `CC(=O)OC1C(O)[C@H]2C(C)(C)CC[C@H](O)C2(C)[C@@]23OC(CO)[C@@](C)(CC2=O)O[C@H]13` (some centres undefined), in the experiment filed under Cavia porcellus, the Conversion was determined as 0.18%. The molecule further registered a Stimulation in the experiment filed under Oryctolagus cuniculus of 0%.

Molecule `C=C[C@@]1(C)CC(=O)[C@@]2(O)[C@H](O1)C(O)C(O)[C@H]1C(C)(C)CC[C@H](O)C12C` (some centres undefined) returned a Conversion in the experiment filed under Cavia porcellus of 1.37%. The Stimulation in the experiment filed under Oryctolagus cuniculus is 51%. In the experiment filed under Rattus norvegicus, this molecule had a pEC50 of 4.70.

As for `CC[C@@]1(C)CC(=O)[C@@]2(O)[C@H](O1)C(OC(C)=O)C(O)[C@H]1C(C)(C)CC[C@H](O)C12C` (some centres undefined), the Conversion in the experiment filed under Cavia porcellus was determined as 0.97%. Besides, the Stimulation in the experiment filed under Oryctolagus cuniculus was 49%. The pEC50 in the experiment filed under Rattus norvegicus was 4.00.

`CC(=O)OC1C(O)[C@H]2C(C)(C)CC[C@H](O)C2(C)[C@@]2(O)C(=O)C[C@](C)(C3CO3)O[C@H]12` (some centres undefined) returned a Conversion in the experiment filed under Cavia porcellus of 0.22%. The molecule also came in with a Stimulation in the experiment listed under Oryctolagus cuniculus of 5%.

Molecule `C=C[C@@]1(C)CC(=O)[C@@]23OS(=O)O[C@H]4CCC(C)(C)[C@H](C(O)C(OC(C)=O)[C@H]2O1)C43C` (some centres undefined) registered a Conversion in the experiment listed under Cavia porcellus of 1.2%. Moreover, the Stimulation in the experiment filed under Oryctolagus cuniculus was determined as 28%. The same molecule had a pEC50 in the experiment listed under Rattus norvegicus of less than 3.70.

In the experiment filed under Cavia porcellus, `C=C[C@@]1(C)CC(=O)[C@@]2(O)[C@H](O1)C(OC(=O)N(CC)CC)C(O)[C@H]1C(C)(C)CC[C@H](O)C12C` (some centres undefined) displayed a Conversion of 0.84%. Also, the Stimulation in the experiment filed under Oryctolagus cuniculus worked out at 59%. Further, in the experiment filed under Rattus norvegicus, the pEC50 is 3.70.

`C=C[C@@]1(C)CC(=O)[C@@]2(O)[C@H](O1)C(OC(C)=O)C(OC(C)=O)[C@H]1C(C)(C)CC[C@H](OC(C)=O)C12C` (some centres undefined) displayed a Conversion in the experiment filed under Cavia porcellus of 0.47%. Moreover, the Stimulation in the experiment listed under Oryctolagus cuniculus turned out to be 20%. For the same molecule, the pEC50 in the experiment listed under Rattus norvegicus is less than 3.70.

Molecule `C=C[C@@]1(C)CC(=O)[C@@]2(O)[C@H](O1)C(OC(C)=O)C(=O)[C@H]1C(C)(C)CCC(=O)C12C` (some centres undefined) showed a Conversion in the experiment filed under Cavia porcellus of 0.17%. Also, the Stimulation in the experiment filed under Oryctolagus cuniculus came to 0%.
